2 molecules from ChEMBL document CHEMBL3272221, “Phosphorus-nitrogen compounds. 21. Murine oncolytic and antifertility effect of adamantylaziridine compounds” (J Med Chem, 1978) can be followed below.

The source made the active and inactive calls. The calls are words filed in the database; no cut-off is given here.

The test system of series [1] is Mus musculus. Kind of series: Antifertility activity in male Swiss albino mouse assessed as reduction of litter size at 10 mg/kg, po administered for 5 days followed by mating measured for 2 weeks. Type of series: functional, organism-based. Also on record: dose 10 mg/kg. In outline: (§1)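 Male Swiss albino mice, 4–6 per group, dosed ip or orally by gavage for five consecutive days (10, 15, 22.5 or 33.8 mg/kg), then serially mated with females over successive mating periods against control groups. Read-outs were nonpregnant/total females and viable/total conceptus per period. Student's t test versus control (p < 0.05) was used only for groups with at least two pregnant females.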

The test system of series [2] is Mus musculus. Kind of series: Antifertility activity in male Swiss albino mouse assessed as viable conceptus at 10 mg/kg, po qd administered for 5 days followed by mating measured after 4 weeks. Type of series: functional, organism-based. Set-up: dose 10 mg/kg. The gist of the method:
as §1

Series [3] deals with Mus musculus. Kind of series: Antifertility activity in male Swiss albino mouse assessed as nonpregnant female mouse at 10 mg/kg, ip qd administered for 5 days followed by mating measured after 3 weeks. Type of series: functional, organism-based. Also on record: dose 10 mg/kg. In outline: as §1
Series [4] deals with Mus musculus. Kind of series: Antifertility activity in male Swiss albino mouse assessed as viable conceptus at 10 mg/kg, ip qd administered for 5 days followed by mating measured after 1 week. Type of series: functional, organism-based. Also on record: dose 10 mg/kg. In outline:
as §1

Series [5] is described as follows: Solubility of the compound in water. Type of series: physicochemical. Particulars: buffer. The gist of the method:
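Saturated aqueous solutions were shaken 23 h at 24 °C. The dissolved amount was determined gravimetrically after evaporation and drying at 70 °C.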

Series [6] is described as follows: Octanol-water partition coefficient, log P of the compound. Type of series: physicochemical. The gist of the method: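 Shake-flask partitioning: 0.5 g solute in 50.0 mL each of 1-octanol and water, shaken 18 h at 24 °C. Layers were separated, filtered and evaporated (octanol removed as its water azeotrope), dried at 70 °C and weighed. Concentrations were determined gravimetrically.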

For series [7], the system named is L1210. Kind of series: Antitumor activity against mouse L1210 cells allografted in mouse assessed as mean survival time at 10 mg/kg, ip after 9 days. Type of series: functional. Particulars: route intraperitoneal. The gist of the method: (§2)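 Mice bearing ip-implanted L1210 ascites cells dosed ip daily for 9 days, run by NCI contractors. Activity was expressed as % T/C, the mean survival time of treated over control animals as a percent, with >125% taken as active. Deaths at a given dose were recorded as toxicity.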

Series [8] concerns Mus musculus. Kind of series: Toxicity in mouse allografted with mouse L1210 cells assessed as death at 20 mg/kg, ip. Type of series: organism-based. Set-up: dose 20 mg/kg, route intraperitoneal. Particulars: in vivo. In outline:
as §2

Series [9] concerns Mus musculus. Kind of series: Antifertility activity in male Swiss albino mouse assessed as nonpregnant female mouse at 15 mg/kg, po qd administered for 5 days followed by mating measured after 1 week. Type of series: functional, organism-based. Also on record: dose 15 mg/kg. In outline:
as §1

Series [10] concerns Mus musculus. Kind of series: Antifertility activity in male Swiss albino mouse assessed as viable conceptus at 10 mg/kg, ip qd administered for 5 days followed by mating measured after 3 weeks. Type of series: functional, organism-based. Set-up: dose 10 mg/kg. In outline: as §1
Series [11] has as its system Mus musculus. Kind of series: Antifertility activity in male Swiss albino mouse assessed as viable conceptus at 33.8 mg/kg, po qd administered for 5 days followed by mating measured after 3 weeks. Type of series: functional, organism-based. Also on record: dose 33.8 mg/kg. The gist of the method:
as §1

The subject of series [12] is Mus musculus. Kind of series: Antifertility activity in male Swiss albino mouse assessed as nonpregnant female mouse at 33.8 mg/kg, ip qd administered for 5 days followed by mating measured after 1 week. Also on record: dose 33.8 mg/kg. Type of series: functional, organism-based. The gist of the method:
as §1

Series [13] has as its system Mus musculus. Kind of series: Antifertility activity in male Swiss albino mouse assessed as nonpregnant female mouse at 33.8 mg/kg, po qd administered for 5 days followed by mating measured after 1 week. Type of series: functional, organism-based. Also on record: dose 33.8 mg/kg. The gist of the method: as §1
For series [14], the system named is Mus musculus. Kind of series: Antifertility activity in male Swiss albino mouse assessed as nonpregnant female mouse at 10 mg/kg, ip qd administered for 5 days followed by mating measured after 2 weeks. Type of series: functional, organism-based. Set-up: dose 10 mg/kg. The gist of the method: as §1
The test system of series [15] is Mus musculus. Kind of series: Antifertility activity in male Swiss albino mouse assessed as nonpregnant female mouse at 33.8 mg/kg, ip qd administered for 5 days followed by mating measured after 2 weeks. Type of series: functional, organism-based. Set-up: dose 33.8 mg/kg. In outline: as §1
Series [16] has as its system Mus musculus. Kind of series: Antifertility activity in male Swiss albino mouse assessed as viable conceptus at 10 mg/kg, ip qd administered for 5 days followed by mating measured after 4 weeks. Type of series: functional, organism-based. Set-up: dose 10 mg/kg. In outline:
as §1

Series [17] relates to Mus musculus. Kind of series: Antifertility activity in male Swiss albino mouse assessed as nonpregnant female mouse at 22.5 mg/kg, po qd administered for 5 days followed by mating measured after 5 weeks. Type of series: functional, organism-based. Also on record: dose 22.5 mg/kg. In outline:
as §1

Series [18] concerns Mus musculus. Kind of series: Antifertility activity in male Swiss albino mouse assessed as nonpregnant female mouse at 22.5 mg/kg, po qd administered for 5 days followed by mating measured after 3 weeks. Type of series: functional, organism-based. Also on record: dose 22.5 mg/kg. The gist of the method: as §1
Series [19] deals with Mus musculus. Kind of series: Antifertility activity in male Swiss albino mouse assessed as nonpregnant female mouse at 10 mg/kg, […] administered for 5 days followed by mating measured after 1 week. Type of series: functional, organism-based. Also on record: dose 10 mg/kg. The gist of the method: as §1
The test system of series [20] is Mus musculus. Kind of series: Antifertility activity in male Swiss albino mouse assessed as nonpregnant female mouse at 33.8 mg/kg, ip qd administered for 5 days followed by mating measured after 3 weeks. Type of series: functional, organism-based. Set-up: dose 33.8 mg/kg. The gist of the method: as §1
Series [21] concerns Mus musculus. Kind of series: Antifertility activity in male Swiss albino mouse assessed as viable conceptus at 15 mg/kg, ip administered for 5 days followed by mating measured after 5 weeks. Type of series: functional, organism-based. Set-up: dose 15 mg/kg. In outline: as §1
In series [22] the test system is Mus musculus. Kind of series: Antifertility activity in male Swiss albino mouse assessed as nonpregnant female mouse at 15 mg/kg, ip qd administered for 5 days followed by mating measured after 1 week. Type of series: functional, organism-based. Also on record: dose 15 mg/kg. In outline:
as §1

The subject of series [23] is Mus musculus. Kind of series: Antifertility activity in male Swiss albino mouse assessed as nonpregnant female mouse at 22.5 mg/kg, ip qd administered for 5 days followed by mating measured after 1 week. Type of series: functional, organism-based. Also on record: dose 22.5 mg/kg. In outline:
as §1

Series [24] concerns Mus musculus. Kind of series: Antifertility activity in male Swiss albino mouse assessed as nonpregnant female mouse at 33.8 mg/kg, ip qd administered for 5 days followed by mating measured after 4 weeks. Type of series: functional, organism-based. Also on record: dose 33.8 mg/kg. In outline: as §1
Series [25] concerns Mus musculus. Kind of series: Antifertility activity in male Swiss albino mouse assessed as nonpregnant female mouse at 10 mg/kg, ip qd administered for 5 days followed by mating measured after 4 weeks. Type of series: functional, organism-based. Set-up: dose 10 mg/kg. In outline:
as §1

Series [26] deals with Mus musculus. Kind of series: Antifertility activity in male Swiss albino mouse assessed as viable conceptus at 10 mg/kg, ip administered for 5 days followed by mating measured after 5 weeks. Type of series: functional, organism-based. Set-up: dose 10 mg/kg. In outline:
as §1

The subject of series [27] is Mus musculus. Kind of series: Antifertility activity in male Swiss albino mouse assessed as nonpregnant female mouse at 22.5 mg/kg, ip qd administered for 5 days followed by mating measured after 5 weeks. Type of series: functional, organism-based. Also on record: dose 22.5 mg/kg. The gist of the method: as §1
Series [28] relates to L1210. Kind of series: Antitumor activity against mouse L1210 cells allografted in mouse assessed as mean survival time at 50 mg/kg, ip after 9 days. Type of series: functional. Particulars: route intraperitoneal. In outline: as §2
Series [29] deals with Mus musculus. Kind of series: Antifertility activity in male Swiss albino mouse assessed as nonpregnant female mouse at 33.8 mg/kg, ip qd administered for 5 days followed by mating measured after 5 weeks. Type of series: functional, organism-based. Set-up: dose 33.8 mg/kg. In outline:
as §1

Series [30] relates to Mus musculus. Kind of series: Antifertility activity in male Swiss albino mouse assessed as viable conceptus at 22.5 mg/kg, ip qd administered for 5 days followed by mating measured after 3 weeks. Type of series: functional, organism-based. Set-up: dose 22.5 mg/kg. The gist of the method: as §1
For series [31], the system named is Mus musculus. Kind of series: Antifertility activity in male Swiss albino mouse assessed as nonpregnant female mouse at 33.8 mg/kg, po qd administered for 5 days followed by mating measured after 5 weeks. Set-up: dose 33.8 mg/kg. Type of series: functional, organism-based. In outline: as §1
Series [32] concerns Mus musculus. Kind of series: Antifertility activity in male Swiss albino mouse assessed as nonpregnant female mouse at 15 mg/kg, po qd administered for 5 days followed by mating measured after 5 weeks. Type of series: functional, organism-based. Set-up: dose 15 mg/kg. The gist of the method:
as §1

In series [33] the test system is Mus musculus. Kind of series: Antifertility activity in male Swiss albino mouse assessed as viable conceptus at 22.5 mg/kg, ip qd administered for 5 days followed by mating measured after 2 weeks. Type of series: functional, organism-based. Also on record: dose 22.5 mg/kg. In outline: as §1
Series [34] concerns Mus musculus. Kind of series: Toxicity in mouse allografted with mouse L1210 cells assessed as death at 200 mg/kg, ip. Type of series: organism-based. Set-up: dose 200 mg/kg, route intraperitoneal. Particulars: in vivo. In outline:
as §2

In the case of `O=P(NC12CC3CC(CC(C3)C1)C2)(N1CC1)N1CC1`, the result in the series on Mus musculus [1], in the series on Mus musculus [3] and in the series on Mus musculus [4] was Active. In addition, in the series with Mus musculus [2], the result was inactive. The same molecule displayed a solubility in [5] of 0.13%. This molecule showed a logP in series [6] of 1.45. The T/C in the series on L1210 [7] is 244%. Moreover, the Activity result in the series with Mus musculus [8] was “Toxic”.

In the case of `O=P(N1CC1)(N1CC1)C12CC3CC(CC(C3)C1)C2`, the result in the series with Mus musculus [9], in the series with Mus musculus [10], with Mus musculus [11], with Mus musculus [13], in the series with Mus musculus [14] and with Mus musculus [16] was inactive. Also, the result with Mus musculus [17], in the series on Mus musculus [18], in the series on Mus musculus [19], in the series with Mus musculus [21], with Mus musculus [25] and with Mus musculus [26] was inactive. For the same molecule, the outcome in the series with Mus musculus [27], in the series on Mus musculus [31], in the series with Mus musculus [32] and with Mus musculus [33] was inactive. The outcome in the series with Mus musculus [12], with Mus musculus [15], in the series on Mus musculus [20], in the series with Mus musculus [22], in the series on Mus musculus [23] and in the series on Mus musculus [4] was Active. For the same molecule, the outcome in the series with Mus musculus [24], in the series on Mus musculus [29] and in the series on Mus musculus [30] was Active. The same molecule showed a solubility in [5] of 0.94%. The logP in series [6] came to 0.88. Besides, in the series on L1210 [28], the T/C was 243%. Besides, in the series on Mus musculus [34], the Activity entry was “Toxic”.
